pIC50: −log10 of the molar value. Calls of active or inactive are those of the source.
Key:
[1] = tested on: CHO-AA8; experiment: Inhibition of cell growth in culture against Chinese hamster ovary derived cell line, AA8; assay type: functional, cell-based, Cricetulus griseus
Method in brief: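 AA8 Chinese hamster ovary cells were kept in log phase in Alpha MEM with 10% fetal calf serum and exposed to drug for 18 h. Drug was removed by three washes with fresh medium, then cells were grown a further 72 h. Cell density was read by methylene blue staining. IC50 is the nominal concentration reducing cell density to 50% of controls, with eight controls per plate. Values are means of three determinations.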

[2] = organism: Bos taurus; experiment: Spectrophotometry for binding to calf thymus DNA in 0.01 M HEPES buffer (pH 7.0) at 25 degree C; assay type: ADME; details: cattle
[3] = tested on: P388; experiment: Inhibition of cell growth in culture against wild type P388 murine leukemia; assay type: functional, cell-based, Mus musculus
Method in brief: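 Wild-type P388 murine leukemia cells were kept in log phase in RPMI 1640 with 10% fetal calf serum. Drug was present throughout the 72 h growth period. Final cell density was read by a modified MTT method. IC50 is the nominal concentration reducing cell density to 50% of controls, with eight controls per plate. Values are means of three determinations.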

[4] = tested on: P388; experiment: Evaluation in vivo against […] cell line for percentage increase in lifespan of drug-treated tumor-bearing animals at 100 mg/kg dose.(ILS); NA=Compound inactive at nontoxic doses; assay type: functional, organism-based; parameters: dose 100 mg/kg; details: Mus musculus
Method in brief: (§1)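 Animals received 10^6 P388 cells intraperitoneally. On day 1, 24 h after inoculation, a single intraperitoneal drug dose was given in 0.1 mL of 30% v/v dimethylacetamide/water. ILS is the percentage increase in lifespan of treated tumor-bearing animals at the optimal dose, defined as the dose giving maximal life extension. ILS above 20% is counted as significant.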

[5] = Hypersensitivity factor value is IC50 of (AA8) to that of UV4 where UV4 is a mutant AA8 line lacking the ability to perform incision repair; assay type: functional
Method in brief: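 HF is IC50(AA8)/IC50(UV4), where UV4 is an AA8 mutant lacking incision repair. Both lines were grown in Alpha MEM with 10% fetal calf serum and given an 18 h drug exposure, then washed and grown 72 h more. Cell density was read by methylene blue staining, and IC50 was set at 50% of control density.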

[6] = tested on: P388; experiment: Evaluation in vivo against […] cell line for percentage increase in lifespan of drug-treated tumor-bearing animals when treated at 225 mg/kg dose.(ILS); assay type: functional, Mus musculus; method in brief: as §1
[7] = tested on: P388; experiment: Evaluation in vivo against […] cell line for percentage increase in lifespan of drug-treated tumor-bearing animals when treated at 30 mg/kg dose.(ILS); assay type: functional, Mus musculus; method in brief: as §1
[8] = tested on: P388; experiment: Evaluation in vivo against […] cell line for percentage increase in lifespan of drug-treated tumor-bearing animals at 30 mg/kg dose.(ILS); NA=Compound inactive at nontoxic doses; assay type: functional, organism-based; parameters: dose 30 mg/kg; details: Mus musculus; method in brief: as §1
[9] = tested on: P388; experiment: Evaluation in vivo against […] cell line for percentage increase in lifespan of drug-treated tumor-bearing animals when treated at 45 mg/kg dose.(ILS); assay type: functional, Mus musculus; method in brief: as §1

SMILES | pIC50 ([1]; Cricetulus griseus, CHO-AA8) | Log K [2] | pIC50 ([3]; p388) | Increase [4] | Ratio [5] | Increase [6] | Increase [7] | pIC50 ([3]; Mus musculus, P388) | Increase [8] | pIC50 ([1]; cho-aa8) | Increase [9]
C[n+]1ccc(Nc2ccc(C(=O)c3ccc(N(CCCl)CCCl)cc3)cc2)c2ccccc21 | 5.55 | 6.61 M-1 | 5.92 | inactive | 6.4 |  |  |  |  |  | 
O=C(O)CCCc1ccc(N(CCCl)CCCl)cc1 [CHLORAMBUCIL] |  |  |  |  | 58 | 37% |  |  |  |  | 
C[n+]1ccc(Nc2ccc(C(=O)Nc3ccc(N(CCCl)CCCl)cc3)cc2)c2ccccc21 | 6.47 | 6.48 M-1 | 6.31 |  | 17 |  | 28% |  |  |  | 
CCN(CCCl)c1ccc(Oc2ccc(Nc3ccnc4ccccc34)cc2)cc1 | 5.15 |  |  |  | 11.3 |  |  | 6.30 | inactive |  | 
C[n+]1ccc(Nc2ccc(Cc3ccc(N(CCCl)CCCl)cc3)cc2)c2ccccc21 |  | 6.58 M-1 | 7.14 |  | 20 |  |  |  |  | 6.22 | 46%
C[n+]1ccc(Nc2ccc(Oc3ccc(N(CCCl)CCCl)cc3)cc2)c2ccccc21 | 6.19 | 6.45 M-1 |  |  | 23 |  | 20% |  |  |  | 

Source: ChEMBL document CHEMBL1125925, “DNA-directed alkylating agents. 4. 4-anilinoquinoline-based minor groove directed aniline mustards” (J Med Chem, 1991)
